# Screens deposited in PubChem BioAssay by Sanford-Burnham Center for Chemical Genomics.
# STEP block – blocks human striatal-enriched tyrosine phosphatase; P54829; recombinant STEP, OMFP fluorogenic substrate, fluorescence; inhibition, % at 20 µM; hit rate 0.25% among 360,000;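 active = inhibition at 20 µM, scaled per plate between control wells, above about 37%, limit read from the data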;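 also: 0% = DMSO with enzyme and substrate and 100% = substrate only without enzyme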
#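 Also added – OMFP at 25 µM · Test system – STEP tyrosine phosphatase · Technique – FITC-channel fluorescence of OMFP product · Schedule – 20 min at room temperature, dark · Evaluation – control-normalized % inhibition with plate pattern correction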
# SUMO1 PPI mod – SUMO1-SIM interaction modulation | SUMO1 binding to a labelled peptide, TR-FRET, 1 h | inhibition, % at 20 µM | hit rate 0.33% among 360,000; in the data active = inhibition above about 37%
# Target sequence (P63165 whole entry, looked up): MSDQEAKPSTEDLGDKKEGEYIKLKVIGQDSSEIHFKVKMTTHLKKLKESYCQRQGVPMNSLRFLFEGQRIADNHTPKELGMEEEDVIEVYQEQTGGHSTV
# DNMT1 inh – DNMT1 (human) enzyme inhibition. P26358. DNMT1 molecular beacon, Hinp1I cleavage, fluorescence. inhibition (reported as % activation of signal), % at 10 µM. hit rate 0.83% among 360,000. AID 588458; in the data active = inhibition above about 50%
# UBC9 SUMO inh – blocks human SUMOylation mediated by UBC9; P63279; HTRF SUMOylation assay, SAE1/SAE2 + UBC9, in vitro; inhibition, % at 35 µM; hit rate 0.36% among 290,000; in the data active = inhibition above about 50%, passing the limit was not always enough
# Target sequence (P63279 whole entry, looked up): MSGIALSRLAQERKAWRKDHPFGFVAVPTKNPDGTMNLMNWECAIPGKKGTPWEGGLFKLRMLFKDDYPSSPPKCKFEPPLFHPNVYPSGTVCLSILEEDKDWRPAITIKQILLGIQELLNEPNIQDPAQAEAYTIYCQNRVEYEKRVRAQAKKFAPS
# LMPTP inh – blocks human LMPTP phosphatase. P24666. recombinant LMPTP-A, OMFP fluorogenic substrate, fluorescence intensity. inhibition, % at 20 µM. hit rate 0.22% among 360,000;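 active = compounds that cut the enzyme signal by at least half of the control window in the single-dose screen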;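 also: plate controls were DMSO wells with enzyme plus substrate for no effect and substrate without enzyme for full effect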
# Target sequence (P24666 whole entry, looked up): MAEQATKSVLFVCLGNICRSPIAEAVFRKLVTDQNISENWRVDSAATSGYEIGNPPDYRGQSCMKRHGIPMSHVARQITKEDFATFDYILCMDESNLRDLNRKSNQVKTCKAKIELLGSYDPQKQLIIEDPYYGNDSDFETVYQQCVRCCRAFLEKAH
#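 Assay system: LMPTP-A enzyme. Input: 0.625 nM LMPTP-A final. Probe or stimulus: 400 µM OMFP. Compound dosing: single 20 µM dose. Schedule: 50 min dark incubation at room temperature. Detection: fluorescence intensity of OMFP turnover product. Read-out: percent inhibition versus substrate-only and uninhibited controls. Benchmarks: no-enzyme low control, uninhibited high control.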
# Scp-1 inhibitor – blocks human Scp-1 phosphatase activity; inhibition, % at 20 µM; hit rate 0.88% among 340,000; AID 493091; Recombinant Scp1, phosphopeptide, malachite green phosphate absorbance; Q9GZU7;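 active = inhibition above about 50% at 20 µM, limit read from the data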;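 also: plate controls were DMSO wells with enzyme for no effect and wells lacking enzyme for full effect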
# Target sequence (Q9GZU7 76-261 limits assumed): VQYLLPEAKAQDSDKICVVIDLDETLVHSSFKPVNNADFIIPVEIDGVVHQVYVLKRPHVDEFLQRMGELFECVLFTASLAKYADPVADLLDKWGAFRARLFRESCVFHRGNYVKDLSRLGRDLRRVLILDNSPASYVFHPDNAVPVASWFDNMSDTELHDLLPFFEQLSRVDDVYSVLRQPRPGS
#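 System: truncated SCP-1 phosphatase (76-261aa); medium: Tris acetate buffer pH 5.5 with MgCl2 and Tween-20; incubation: 45 min room-temperature reaction, 5 min colour, 30 min stabiliser; compound: single 20 µM dose, 1% DMSO; reagent: Phosphorylated 17-residue peptide substrate; read-out: % inhibition at 20 µM; technique: colorimetric free-phosphate detection, absorbance 630 nm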
# Numbers without * were called inactive; / = no result given. A selection: hits, their analogues and other compounds. The true share with any hit is near 1.9%.
SMILES,STEP block,SUMO1 PPI mod,DNMT1 inh,UBC9 SUMO inh,LMPTP inh,Scp-1 inhibitor
O=C(Cc1csc(N2CCOCC2)n1)N/N=C/c1ccc(O)c(O)c1O,6.0,17.2,18.9,93.4*,16.5,0.6
O=C(NCc1ccccn1)[C@@H]1CCCN1C(=O)[C@@H]1CCCN1,/,2.5,/,/,-3.1,/
CCCN1C(=O)CC(c2ccc(OC)c(OC)c2)C1=O (stereo not drawn),-0.7,2.3,-3.4,/,47.1*,/
COC(=O)c1ccc(CNC(=O)c2ccc(S(=O)(=O)N3CCCC(C)C3)cc2)cc1 (stereo not drawn),2.7,0.3,50.0*,/,0.1,-8.2
CN(c1cccc(NC(=O)c2ccc(C(C)(C)C)cc2)c1)S(C)(=O)=O,1.6,43.9*,6.5,-9.1,1.1,-3.5
O=C(CN1C(=O)NC2(CCCCCC2)C1=O)c1ccc(OC(F)F)cc1OC(F)F,-2.9,0.7,-4.3,/,0.3,-6.1
CCC1CCc2sc(C(=O)OCC(=O)N(CCOC)c3c(N)n(Cc4ccccc4)c(=O)[nH]c3=O)cc2C1 (stereo not drawn),2.1,0.7,-2.8,/,1.6,-5.7
O=C1CCC(C(=O)N2CCN(c3cnccn3)CC2)CN1CCc1cccc(F)c1 (stereo not drawn),-3.2,-2.2,-1.1,20.2,-0.2,-4.6
NC(=O)c1cc(N2C(=O)C=CC2=O)ccc1Cl,-2.3,1.0,-10.5,2.9,-1.0,3.1
COc1ccc(CNc2nc(-c3ccccc3)nc3ccccc23)cc1OC,-0.9,2.7,-6.4,-19.2,63.4*,-6.0
CCOC(=O)c1c(C)oc2cc(Br)c(O)c(Br)c12,-0.7,44.7*,-1.0,-2.1,-1.5,-8.0
O=c1[nH][nH]c2c(N=Cc3ccccc3O)ccc(F)c12,94.2*,91.9*,118.0*,66.3*,70.3*,91.5*
COc1cccc2c1[C@@H]1CN(CCCCn3c(=O)[nH]c4c(sc5ncc(-c6ccccc6)nc54)c3=O)C[C@@H]1CO2,6.2,-17.3,-11.3,/,67.5*,14.0
Cc1c(C(=O)NCc2ccco2)sc(=O)n1Cc1ccc(S(C)(=O)=O)cc1,-1.2,2.4,-5.0,/,-1.0,/
COc1ccc(C)cc1Nc1n[n+](-c2ccccc2)c(-c2ccc(OC)c(OC)c2OC)s1,1.0,-16.2,-9.4,1.0,5.1,9.3
Cc1csc(NC(=O)c2cc(C)nc3ccccc23)n1,-3.2,-4.5,-3.9,7.7,-1.1,-4.9
CCNC(=O)C/C(C)=N/NC(=O)C(=O)Nc1ccc(CC)cc1,3.9,2.7,-1.7,-5.4,-1.1,-5.5
O=C(NNc1cc(N2CCOCC2)nc(N2CCOCC2)n1)c1ccc(Cl)cc1Cl,-4.0,1.8,-12.1,85.5*,-1.6,-0.9
CCn1cc(C(=O)O)c(=O)c2cc(F)c(N3CCN(C(=S)NC(=O)c4ccc(F)c(F)c4)CC3)cc21,2.0,15.8,9.3,10.7,51.6*,5.6
COc1ccc(Cc2nnc(NC(=O)c3ccccc3F)s2)cc1OC,-0.9,1.5,-6.6,92.6*,-2.0,-0.6
CCc1nc2c(OCCn3cccc3)cccn2c1N(C)C(=O)c1ccc(OC)cc1,1.6,-1.1,0.8,/,1.1,/
CCCOc1ccc(C(=O)NC(=S)N2CCN(c3cc4c(cc3F)c(=O)c(C(=O)O)cn4CC)CC2)cc1,2.7,5.6,-0.2,8.5,49.4,-0.8
COc1ccc(-n2nc3c(N4CCC(C(=O)NCc5ccco5)CC4)nnc(C)c3c2C)cc1,0.9,14.6,2.0,10.8,53.5*,4.8
CCn1c(CNC(=O)c2cccs2)n[nH]c1=S,-1.6,-1.0,-1.9,1.5,-8.2,-7.6
Cc1ccc(N2CC(C(=O)Nc3nnc(SCCC4OCCO4)s3)CC2=O)cc1C (stereo not drawn),2.5,13.7,-1.6,10.4,1.3,4.6
SMILES,STEP block,SUMO1 PPI mod,DNMT1 inh,UBC9 SUMO inh,LMPTP inh,Scp-1 inhibitor
CCN(c1ccc(OC)cc1)S(=O)(=O)c1ccc2c(c1)CCN2C(=O)CCC(=O)O,-0.8,-0.3,1.9,-0.9,-0.1,5.4
CC1=CC(C)(C)N(C(=O)c2ccccc2)c2ccccc21,3.4,-6.4,-3.4,16.9,-0.1,-14.2
CC(=O)c1ccc(NS(=O)(=O)c2cccc(C(=O)Nc3ccccc3C(=O)O)c2)cc1,-0.6,15.2,0.8,11.5,-0.1,-6.5
O=C(NC1CC1)c1cc(-c2ccco2)nc2ccccc12,19.8,40.4*,90.2*,40.6,51.4*,80.5*
Clc1ccc2c(c1)-c1ccccc1C1=NCCN12,-1.6,2.4,50.9*,/,4.9,/
O=C(NCCc1ccccn1)c1c(-c2ccsc2)sc2ccccc12,-0.4,-9.1,2.4,/,-0.7,100.0*
CCn1c(CSc2ncccn2)nnc1SCC(=O)N1CCc2ccccc21,1.4,0.8,-0.9,3.3,-1.0,-3.8
COC(=O)[C@]12CCCCC=C1N(CCc1ccc(OC)c(OC)c1)C(=O)[C@H](CC(=O)NCCc1ccccc1OC)C2,/,-4.4,/,/,-0.4,/
CCn1ccc(C(=O)NC2C(=O)N3C(C(=O)O)=C(C)CSC23)n1 (stereo not drawn),0.0,1.4,-2.2,-2.9,-1.3,-5.9
Cc1ccc(-c2nc(NCc3cccnc3)c3ccccc3n2)cc1,-4.1,8.0,-9.8,-3.2,62.6*,-30.4
Cc1cc(C)c2c(c1)C1C=CCC1C(c1ccc(S(=O)(=O)N3CCOCC3)cc1)N2 (stereo not drawn),0.3,-3.8,-14.6,12.5,-1.5,-3.8
COc1cc(NC(=O)COc2ccc(-n3cnnn3)cc2)c(OC)cc1Cl,-1.9,8.7,6.7,-0.2,7.3,38.4
O=C1CC(c2ccco2)Cc2nc(Nc3nc(-c4ccccc4)c4ccccc4n3)ncc21 (stereo not drawn),2.3,5.3,47.9,20.0,61.3*,25.3
Cc1ccc(N(O)C(=O)NCCCCNC(=O)N(O)c2ccc(C)cc2)cc1,0.2,-0.7,3.4,6.1,0.8,-12.3
O=C(CSc1nnc(-c2ccco2)o1)c1ccccc1,5.0,1.3,1.3,8.7,1.2,-2.2
CC1CCCCN1C(=O)c1cc2ccccc2cc1O (stereo not drawn),-2.1,-8.6,2.6,20.2,-1.1,-2.0
Cc1ccc(C)c(S(=O)(=O)/N=C2\C=C(NS(=O)(=O)c3ccccc3)C(=O)c3ccccc32)c1,-1.5,9.4,-11.6,48.3,2.0,-1.8
NC(=O)CC(NC(=O)Cc1ccc(Br)cc1)c1ccc(NCCc2ccccc2F)c([N+](=O)[O-])c1 (stereo not drawn),1.6,-4.9,37.6,62.8*,1.5,-5.8
COc1ccccc1NC(=O)Cc1cccs1,1.1,-0.2,-2.2,17.7,-0.2,8.1
CCc1ccc(Nc2n[n+](-c3ccccc3)c(-c3c(Cl)cccc3Cl)s2)cc1,2.9,-34.2,-0.4,-10.7,70.5*,19.6
